Source: ChEMBL document CHEMBL2331324, “Synthesis and biological evaluation of guanidino analogues of roscovitine” (Eur J Med Chem, 2013)

How the values were obtained:
[1] = biological target: Mitogen-activated protein kinase kinase kinase 7 (Homo sapiens) (UniProt O43318); assay: Inhibition of recombinant TAK1 (unknown origin) assessed as residual activity using [gamma-33P]ATP as substrate at 1 uM
In short: (§1)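 Kinase panel screen with each compound at 1 µM, in duplicate. Reactions were started with [γ-33P]ATP (800 cpm/pmol) at 5, 20 or 50 µM, chosen per enzyme to be at or below its ATP Km. Reactions were stopped with phosphoric acid and spotted onto P81 filters. Results are given as residual kinase activity.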

[2] = biological target: Receptor tyrosine-protein kinase erbB-4 (Homo sapiens) (UniProt Q15303); assay: Inhibition of recombinant HER4 (unknown origin) assessed as residual activity using [gamma-33P]ATP as substrate at 1 uM
In short: (§2)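 Recombinant kinase panel screened at 1 µM in duplicate. Reactions started with [γ-33P]ATP (800 cpm/pmol) at 5, 20 or 50 µM, chosen to sit at or below each enzyme's ATP Km. Stopped with phosphoric acid and spotted onto P81 filters. Result given as residual kinase activity.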

[3] = biological target: Serine/threonine-protein kinase OSR1 (Homo sapiens) (UniProt O95747); assay: Inhibition of recombinant OSR1 (unknown origin) assessed as residual activity using [gamma-33P]ATP as substrate at 1 uM
In short: (§3)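 Selectivity panel run under previously published conditions. Screened at 1 μM in duplicate. Reactions started with [γ-33P]ATP (800 cpm/pmol) at 5, 20 or 50 μM, chosen to be at or below each enzyme's ATP Km. Stopped with phosphoric acid, spotted onto P81 filters. Result expressed as residual kinase activity.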

[4] = biological target: MAP kinase-activated protein kinase 5 (Homo sapiens) (UniProt Q8IW41); assay: Inhibition of recombinant PRAK (unknown origin) assessed as residual activity using [gamma-33P]ATP as substrate at 1 uM; in short: as §3
[5] = biological target: Dual specificity protein kinase CLK2 (Homo sapiens) (UniProt P49760); assay: Inhibition of recombinant CLK2 (unknown origin) assessed as residual activity using [gamma-33P]ATP as substrate at 1 uM; in short: as §2
[6] = biological target: Ribosomal protein S6 kinase beta-1 (Homo sapiens) (UniProt P23443); assay: Inhibition of recombinant S6K1 (unknown origin) assessed as residual activity using [gamma-33P]ATP as substrate at 1 uM; in short: as §1
[7] = biological target: Ephrin type-B receptor 4 (Homo sapiens) (UniProt P54760); assay: Inhibition of recombinant EPH-B4 (unknown origin) assessed as residual activity using [gamma-33P]ATP as substrate at 1 uM; in short: as §2
[8] = biological target: Homeodomain-interacting protein kinase 1 (Homo sapiens) (UniProt Q86Z02); assay: Inhibition of recombinant HIPK1 (unknown origin) assessed as residual activity using [gamma-33P]ATP as substrate at 1 uM; in short: as §2
[9] = biological target: Serine/threonine-protein kinase 26 (Homo sapiens) (UniProt Q9P289); assay: Inhibition of recombinant MST4 (unknown origin) assessed as residual activity using [gamma-33P]ATP as substrate at 1 uM; in short: as §3
[10] = biological target: MAP kinase-activated protein kinase 2 (Homo sapiens) (UniProt P49137); assay: Inhibition of recombinant MAPKAPK2 (unknown origin) assessed as residual activity using [gamma-33P]ATP as substrate at 1 uM; in short: as §3
[11] = biological target: Serine/threonine-protein kinase PAK 4 (Homo sapiens) (UniProt O96013); assay: Inhibition of recombinant PAK4 (unknown origin) assessed as residual activity using [gamma-33P]ATP as substrate at 1 uM; in short: as §3
[12] = biological target: Ribosomal protein S6 kinase alpha-5 (Homo sapiens) (UniProt O75582); assay: Inhibition of recombinant MSK1 (unknown origin) assessed as residual activity using [gamma-33P]ATP as substrate at 1 uM; in short: as §3
[13] = biological target: Tyrosine-protein kinase ZAP-70 (Homo sapiens) (UniProt P43403); assay: Inhibition of recombinant ZAP70 (unknown origin) assessed as residual activity using [gamma-33P]ATP as substrate at 1 uM; in short: as §1
[14] = biological target: Serine/threonine-protein kinase MARK1 (Homo sapiens) (UniProt Q9P0L2); assay: Inhibition of recombinant MARK1 (unknown origin) assessed as residual activity using [gamma-33P]ATP as substrate at 1 uM; in short: as §3
[15] = biological target: Serine/threonine-protein kinase Chk1 (Homo sapiens) (UniProt O14757); assay: Inhibition of recombinant CHK1 (unknown origin) assessed as residual activity using [gamma-33P]ATP as substrate at 1 uM; in short: as §2
[16] = biological target: Mitogen-activated protein kinase kinase kinase 11 (Homo sapiens) (UniProt Q16584); assay: Inhibition of recombinant MLK3 (unknown origin) assessed as residual activity using [gamma-33P]ATP as substrate at 1 uM; in short: as §3
[17] = biological target: Serine/threonine-protein kinase TAO1 (Homo sapiens) (UniProt Q7L7X3); assay: Inhibition of recombinant TAO1 (unknown origin) assessed as residual activity using [gamma-33P]ATP as substrate at 1 uM; in short: as §1
[18] = biological target: Serine/threonine-protein kinase 16 (Homo sapiens) (UniProt O75716); assay: Inhibition of recombinant MPSK1 (unknown origin) assessed as residual activity using [gamma-33P]ATP as substrate at 1 uM; in short: as §3
[19] = biological target: Tyrosine-protein kinase SYK (Homo sapiens) (UniProt P43405); assay: Inhibition of recombinant SYK (unknown origin) assessed as residual activity using [gamma-33P]ATP as substrate at 1 uM; in short: as §1
[20] = biological target: Serine/threonine-protein kinase N2 (Homo sapiens) (UniProt Q16513); assay: Inhibition of recombinant PRK2 (unknown origin) assessed as residual activity using [gamma-33P]ATP as substrate at 1 uM; in short: as §3
[21] = biological target: 5'-AMP-activated protein kinase catalytic subunit alpha-2 (Homo sapiens) (UniProt P54646); assay: Inhibition of recombinant AMPK (unknown origin) assessed as residual activity using [gamma-33P]ATP as substrate at 1 uM; in short: as §2
[22] = biological target: Serine/threonine-protein kinase Nek2 (Homo sapiens) (UniProt P51955); assay: Inhibition of recombinant NEK2a (unknown origin) assessed as residual activity using [gamma-33P]ATP as substrate at 1 uM; in short: as §3
[23] = biological target: Glycogen synthase kinase-3 beta (Homo sapiens) (UniProt P49841); assay: Inhibition of recombinant GSK3b (unknown origin) assessed as residual activity using [gamma-33P]ATP as substrate at 1 uM; in short: as §2
[24] = biological target: Rho-associated protein kinase 2 (Homo sapiens) (UniProt O75116); assay: Inhibition of recombinant ROCK2 (unknown origin) assessed as residual activity using [gamma-33P]ATP as substrate at 1 uM; in short: as §3
[25] = biological target: Mitogen-activated protein kinase kinase kinase 5 (Homo sapiens) (UniProt Q99683); assay: Inhibition of recombinant ASK1 (unknown origin) assessed as residual activity using [gamma-33P]ATP as substrate at 1 uM; in short: as §2
[26] = biological target: MAP/microtubule affinity-regulating kinase 3 (Homo sapiens) (UniProt P27448); assay: Inhibition of recombinant MARK3 (unknown origin) assessed as residual activity using [gamma-33P]ATP as substrate at 1 uM; in short: as §3
[27] = biological target: Dual specificity tyrosine-phosphorylation-regulated kinase 1A (Homo sapiens) (UniProt Q13627); assay: Inhibition of recombinant DYRK1A (unknown origin) assessed as residual activity using [gamma-33P]ATP as substrate at 1 uM; in short: as §2

Chain of Ribosomal protein S6 kinase beta-1 (Homo sapiens) (P23443 whole entry, looked up): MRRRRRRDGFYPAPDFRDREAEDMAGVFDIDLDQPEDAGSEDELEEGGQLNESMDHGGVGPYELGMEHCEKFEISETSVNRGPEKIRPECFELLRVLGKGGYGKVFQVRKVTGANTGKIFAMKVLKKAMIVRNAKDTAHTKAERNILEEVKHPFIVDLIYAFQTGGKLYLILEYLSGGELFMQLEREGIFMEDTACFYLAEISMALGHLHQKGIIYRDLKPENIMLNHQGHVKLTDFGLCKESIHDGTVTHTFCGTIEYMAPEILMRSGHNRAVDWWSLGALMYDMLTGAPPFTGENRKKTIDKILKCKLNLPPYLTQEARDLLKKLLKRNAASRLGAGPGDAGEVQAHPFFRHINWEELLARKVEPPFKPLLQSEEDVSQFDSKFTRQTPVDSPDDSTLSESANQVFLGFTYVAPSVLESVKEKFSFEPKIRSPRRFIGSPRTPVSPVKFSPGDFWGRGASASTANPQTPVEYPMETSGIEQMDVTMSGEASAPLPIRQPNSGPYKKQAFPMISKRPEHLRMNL
Chain of MAP/microtubule affinity-regulating kinase 3 (Homo sapiens) (P27448 whole entry, looked up): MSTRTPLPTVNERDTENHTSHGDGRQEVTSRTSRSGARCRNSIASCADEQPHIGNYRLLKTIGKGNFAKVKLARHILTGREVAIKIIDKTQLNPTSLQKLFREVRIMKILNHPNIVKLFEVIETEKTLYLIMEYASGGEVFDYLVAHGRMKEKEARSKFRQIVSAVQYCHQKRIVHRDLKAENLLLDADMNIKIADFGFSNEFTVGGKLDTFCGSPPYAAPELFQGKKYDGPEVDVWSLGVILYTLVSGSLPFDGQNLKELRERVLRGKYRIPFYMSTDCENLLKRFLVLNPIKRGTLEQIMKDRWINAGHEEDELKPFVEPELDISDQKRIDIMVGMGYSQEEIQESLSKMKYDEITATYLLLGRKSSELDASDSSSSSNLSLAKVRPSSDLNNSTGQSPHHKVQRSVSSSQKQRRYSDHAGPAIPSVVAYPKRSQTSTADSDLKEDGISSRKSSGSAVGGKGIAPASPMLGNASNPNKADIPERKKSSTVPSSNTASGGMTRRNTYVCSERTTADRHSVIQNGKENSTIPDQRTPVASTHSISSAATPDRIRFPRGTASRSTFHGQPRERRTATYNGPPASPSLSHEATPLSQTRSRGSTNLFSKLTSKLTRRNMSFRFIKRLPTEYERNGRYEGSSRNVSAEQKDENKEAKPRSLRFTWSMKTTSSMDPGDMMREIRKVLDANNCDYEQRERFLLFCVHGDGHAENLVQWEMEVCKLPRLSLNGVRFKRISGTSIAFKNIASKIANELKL
Chain of Ephrin type-B receptor 4 (Homo sapiens) (P54760 whole entry): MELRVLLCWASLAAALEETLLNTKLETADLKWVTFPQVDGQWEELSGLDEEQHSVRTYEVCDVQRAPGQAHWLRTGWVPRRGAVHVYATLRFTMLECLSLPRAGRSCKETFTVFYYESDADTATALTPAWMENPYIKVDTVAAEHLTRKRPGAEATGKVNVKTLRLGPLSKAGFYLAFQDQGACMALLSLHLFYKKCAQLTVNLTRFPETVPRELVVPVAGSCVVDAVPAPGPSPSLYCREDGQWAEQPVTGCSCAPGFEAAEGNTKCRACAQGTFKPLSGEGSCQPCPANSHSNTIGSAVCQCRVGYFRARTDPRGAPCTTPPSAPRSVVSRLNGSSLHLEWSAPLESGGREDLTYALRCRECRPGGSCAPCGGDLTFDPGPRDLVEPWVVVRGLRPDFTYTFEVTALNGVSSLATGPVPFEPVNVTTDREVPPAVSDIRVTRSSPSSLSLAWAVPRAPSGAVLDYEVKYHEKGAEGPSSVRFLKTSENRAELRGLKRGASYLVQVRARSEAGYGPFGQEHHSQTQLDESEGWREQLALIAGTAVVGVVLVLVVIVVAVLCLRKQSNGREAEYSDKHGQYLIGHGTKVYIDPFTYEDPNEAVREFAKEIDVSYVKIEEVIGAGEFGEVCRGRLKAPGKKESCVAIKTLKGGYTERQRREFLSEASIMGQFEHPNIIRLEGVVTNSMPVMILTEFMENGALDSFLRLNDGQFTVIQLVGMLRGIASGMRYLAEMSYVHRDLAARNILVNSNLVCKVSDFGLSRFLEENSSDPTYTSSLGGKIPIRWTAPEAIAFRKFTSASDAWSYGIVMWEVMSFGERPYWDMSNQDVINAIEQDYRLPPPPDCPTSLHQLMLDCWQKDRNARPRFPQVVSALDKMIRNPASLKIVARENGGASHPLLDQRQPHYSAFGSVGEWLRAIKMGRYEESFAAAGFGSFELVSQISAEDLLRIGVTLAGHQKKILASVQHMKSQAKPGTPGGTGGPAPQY
Chain of Receptor tyrosine-protein kinase erbB-4 (Homo sapiens) (Q15303 whole entry): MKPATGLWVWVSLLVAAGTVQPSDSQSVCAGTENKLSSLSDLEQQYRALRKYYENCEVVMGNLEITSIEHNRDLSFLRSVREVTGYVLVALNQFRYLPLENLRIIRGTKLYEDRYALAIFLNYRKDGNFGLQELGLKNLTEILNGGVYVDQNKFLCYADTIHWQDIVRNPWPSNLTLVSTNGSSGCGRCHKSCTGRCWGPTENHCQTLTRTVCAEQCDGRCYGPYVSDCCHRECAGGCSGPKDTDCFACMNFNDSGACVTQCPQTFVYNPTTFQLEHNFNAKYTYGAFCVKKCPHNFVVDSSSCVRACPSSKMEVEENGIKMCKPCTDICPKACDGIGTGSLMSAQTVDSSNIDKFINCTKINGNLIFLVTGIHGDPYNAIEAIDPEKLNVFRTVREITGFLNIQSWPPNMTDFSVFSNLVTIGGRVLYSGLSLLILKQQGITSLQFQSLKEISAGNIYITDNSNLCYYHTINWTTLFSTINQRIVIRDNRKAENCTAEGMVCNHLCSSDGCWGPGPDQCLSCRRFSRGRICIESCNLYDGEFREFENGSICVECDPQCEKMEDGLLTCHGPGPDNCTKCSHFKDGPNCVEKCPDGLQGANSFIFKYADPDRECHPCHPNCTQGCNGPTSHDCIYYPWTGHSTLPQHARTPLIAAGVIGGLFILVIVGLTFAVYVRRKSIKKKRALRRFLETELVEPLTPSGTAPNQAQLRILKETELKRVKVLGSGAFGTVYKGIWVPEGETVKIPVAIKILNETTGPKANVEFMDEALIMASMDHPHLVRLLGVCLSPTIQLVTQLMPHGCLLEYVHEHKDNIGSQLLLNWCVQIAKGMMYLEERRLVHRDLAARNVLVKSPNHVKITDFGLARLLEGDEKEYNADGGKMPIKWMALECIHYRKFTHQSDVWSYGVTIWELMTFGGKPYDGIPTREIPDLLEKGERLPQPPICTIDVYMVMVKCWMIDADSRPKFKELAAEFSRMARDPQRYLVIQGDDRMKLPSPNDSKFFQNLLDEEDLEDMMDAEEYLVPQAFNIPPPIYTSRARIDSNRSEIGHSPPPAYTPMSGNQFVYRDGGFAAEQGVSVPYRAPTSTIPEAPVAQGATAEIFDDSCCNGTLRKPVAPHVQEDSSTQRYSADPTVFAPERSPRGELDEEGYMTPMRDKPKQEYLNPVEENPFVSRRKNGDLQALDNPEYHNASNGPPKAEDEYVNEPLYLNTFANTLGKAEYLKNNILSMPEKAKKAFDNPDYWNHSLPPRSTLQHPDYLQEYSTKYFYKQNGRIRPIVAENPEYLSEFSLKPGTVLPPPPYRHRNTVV
Chain of Serine/threonine-protein kinase Chk1 (Homo sapiens) (O14757 whole entry): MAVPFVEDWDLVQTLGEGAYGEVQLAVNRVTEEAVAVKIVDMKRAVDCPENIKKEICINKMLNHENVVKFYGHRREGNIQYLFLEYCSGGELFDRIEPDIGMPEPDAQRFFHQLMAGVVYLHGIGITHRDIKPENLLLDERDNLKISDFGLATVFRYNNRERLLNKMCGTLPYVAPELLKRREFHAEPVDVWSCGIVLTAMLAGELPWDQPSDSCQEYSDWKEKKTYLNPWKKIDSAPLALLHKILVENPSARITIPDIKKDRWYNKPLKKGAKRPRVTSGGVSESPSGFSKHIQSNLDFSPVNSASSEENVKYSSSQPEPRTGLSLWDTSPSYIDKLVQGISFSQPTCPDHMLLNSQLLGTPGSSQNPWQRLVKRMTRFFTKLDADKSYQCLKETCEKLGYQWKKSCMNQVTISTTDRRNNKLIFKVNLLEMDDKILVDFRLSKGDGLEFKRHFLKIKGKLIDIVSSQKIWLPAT
Chain of Glycogen synthase kinase-3 beta (Homo sapiens) (P49841 whole entry, looked up): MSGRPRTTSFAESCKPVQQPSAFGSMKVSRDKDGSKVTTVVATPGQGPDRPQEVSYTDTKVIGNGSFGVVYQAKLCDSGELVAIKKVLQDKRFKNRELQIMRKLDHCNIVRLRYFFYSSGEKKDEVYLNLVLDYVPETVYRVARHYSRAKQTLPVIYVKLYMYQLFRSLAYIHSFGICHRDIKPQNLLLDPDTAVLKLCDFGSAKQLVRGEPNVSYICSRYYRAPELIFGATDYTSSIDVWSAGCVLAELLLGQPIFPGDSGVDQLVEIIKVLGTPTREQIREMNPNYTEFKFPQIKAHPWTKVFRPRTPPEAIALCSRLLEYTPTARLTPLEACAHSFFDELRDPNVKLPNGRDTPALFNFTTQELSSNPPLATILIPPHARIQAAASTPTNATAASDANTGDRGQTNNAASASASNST
Chain of Serine/threonine-protein kinase 16 (Homo sapiens) (O75716 whole entry): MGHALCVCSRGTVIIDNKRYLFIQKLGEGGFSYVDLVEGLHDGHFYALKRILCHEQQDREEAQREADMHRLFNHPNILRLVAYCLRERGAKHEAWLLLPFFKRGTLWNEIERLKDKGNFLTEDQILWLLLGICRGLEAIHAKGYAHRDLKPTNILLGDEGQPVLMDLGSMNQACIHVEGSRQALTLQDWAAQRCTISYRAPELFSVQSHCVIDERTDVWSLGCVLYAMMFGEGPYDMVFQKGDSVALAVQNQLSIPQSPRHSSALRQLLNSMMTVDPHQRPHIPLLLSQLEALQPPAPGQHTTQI

Activity [1] [%] | Activity [2] [%] | Activity [3] [%] | Activity [4] [%] | Activity [5] [%] | Activity [6] [%] | Activity [7] [%] | Activity [8] [%] | Activity [9] [%] | Activity [10] [%] | Activity [11] [%] | Activity [12] [%] | Activity [13] [%] | Activity [14] [%] | Activity [15] [%] | Activity [16] [%] | Activity [17] [%] | Activity [18] [%] | Activity [19] [%] | Activity [20] [%] | Structure (SMILES) | also measured
7 | 27 | 16 | 76 | 4 | 49 | 6 | 15 | 42 | 41 | 15 | 46 | 86 | 31 | 58 | 37 | 9 | 36 | 58 | 85 | CC[C@H](CO)Nc1nc(NC(=N)N)c2ncn(C(C)C)c2n1 | Activity [21]: 29%; Activity [22]: 73%; Activity [23]: 37%; Activity [24]: 61%; Activity [25]: 100%; Activity [26]: 24%; Activity [27]: 1%
13 | 29 | 16 | 74 | 4 | 36 | 6 | 11 | 40 | 48 | 12 | 38 | 109 | 39 | 46 | 37 | 9 | 28 | 50 | 84 | CC[C@@H](CO)Nc1nc(NC(=N)N)c2ncn(C(C)C)c2n1 | Activity [21]: 22%; Activity [22]: 57%; Activity [23]: 28%; Activity [24]: 65%; Activity [25]: 81%; Activity [26]: 17%; Activity [27]: 1%
